Our source for the Activity and Drug uptake values is ChEMBL document CHEMBL2169850, “3,6-bis(3-alkylguanidino)acridines as DNA-intercalating antitumor agents” (Eur J Med Chem, 2012).

Active and inactive are the calls of the source. No cut-off for these calls is given here.

The subject of data set [1] is HL-60. Briefly: Induction of necrosis in human HL60 cells at 5 to 25 uM incubated for 24 hrs by AnnexinV/propidium iodide staining method. Format: functional, cell-based. The gist of the method:
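HL-60 cells (1.5 × 10^5) were exposed to compound, then stained 10 min with Annexin V-FITC in HEPES/CaCl2/NaCl binding buffer. Cells were washed, briefly stained with propidium iodide and analysed by flow cytometry for apoptotic and necrotic fractions. Mean ± SD of at least three independent experiments.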

The subject of data set [2] is HL-60. Briefly: Cell cycle arrest in human HL60 cells assessed as accumulation at S phase at 5 uM incubated for 72 hrs by flow cytometry (reference value: 40.30 +/- 3.15%). Format: functional.
Data set [3] deals with HL-60. Briefly: Induction of apoptosis in human HL60 cells at 5 to 25 uM incubated for 24 hrs by AnnexinV/propidium iodide staining method. In kind it is functional, cell-based. The gist of the method: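 HL-60 cells (1.5 × 10^5) were treated at 5–25 µM for 24, 48 or 72 h and harvested. They were stained with Annexin V-FITC for 10 min in HEPES/CaCl2/NaCl binding buffer, washed, briefly stained with PI (1 mg/mL) and analysed by flow cytometry for apoptosis and necrosis. Mean ± SD, n ≥ 3.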

Another data set deals with Nucleic Acid. Briefly: Binding affinity to calf thymus DNA at 9.6 uM by spectrofluorimetric titration assay. Format: nucleic-acid assay. To be noted: Bos taurus. A digest of the protocol: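 Fluorescence titration at 25 °C in 0.01 M Tris, pH 7.4. Compound (9.58 × 10^-6 M) was titrated with ctDNA from 0 to 2.57 × 10^-4 M bp, excited at 384 nm, and emission recorded from 400 to 600 nm. K and n were obtained from McGhee–von Hippel fits of Scatchard data.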

The subject of data set [4] is HL-60. Briefly: Drug uptake in human HL60 cells with normal morphology at 50 uM incubated for 18 hrs by fluorescence microscopy. Format: ADME, cell-based. The note with it: hl-60, 18 h. The gist of the method:
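HL-60 cells were treated with 50 µM compound for 18 h, washed with PBS, resuspended in HBSS and mounted as native slides. Cells were imaged by inverted fluorescence microscopy at 40×, with excitation 360/40 and emission 470/40. The fluorescence channel was merged with brightfield images.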

With `CCNC(=N)Nc1ccc2cc3ccc(NC(=N)NCC)cc3nc2c1.Cl.Cl.O`, the result in the data set on HL-60 [1], with HL-60 [2] and in the data set with HL-60 [3] was inactive.
As for `CCCCCCNC(=N)Nc1ccc2cc3ccc(NC(=N)NCCCCCC)cc3nc2c1.Cl.Cl.O`, the outcome in the data set on Nucleic Acid was Active. For the same compound, in the data set with HL-60 [4], the Drug uptake entry is reported as “Active”. In addition, the Activity in the data set with HL-60 [2] was found to be 43.6%.
